In ChEMBL document CHEMBL2321850, “Fragment-based discovery of 8-hydroxyquinoline inhibitors of the HIV-1 integrase-lens epithelium-derived growth factor/p75 (IN-LEDGF/p75) interaction” (J Med Chem, 2013):

How the values were obtained:
[1] = molecular target: T1, Human immunodeficiency virus type 1 integrase (Human immunodeficiency virus 1, UniProt Q7ZJM1); experiment: Inhibition of HIV-1 integrase 3'-processing activity
[2] = molecular target: T1, Human immunodeficiency virus type 1 integrase; experiment: Inhibition of HIV-1 integrase strand transfer activity
[3] = Inhibition of HIV-1 His6-tagged integrase interaction to FLAG-tagged LEDGF/p75 preincubated for 30 mins prior to LEDGF/p75 addition measured after 60 mins by alphascreen assay; design: species or system Human immunodeficiency virus 1
How it was run: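 His6-tagged IN (300 nM final) preincubated with compound (20 µM final) 30 min at 4 °C, then FLAG-LEDGF/p75 (300 nM final) added for 60 min at 4 °C; Ni-chelate donor and anti-FLAG acceptor beads (20 µg/mL each) added, 1 h at 30 °C, light-protected; acceptor-bead emission read.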

[4] = test system: Human immunodeficiency virus 1; experiment: Inhibition of HIV-1 FLAG-6x-His-tagged integrase interaction to FLAG-tagged LEDGF/p75 at 10 uM preincubated for 30 mins prior to LEDGF/p75 addition measured after 60 mins by quenching assay
LNCaP = experiment: Cytotoxicity against human LNCAP cells assessed as inhibition of cell proliferation after 72 hrs by MTT assay; assay type: cell-based
[5] = test system: Human immunodeficiency virus; experiment: Antiviral activity against HIV infected human MT4 cells assessed as decrease of virus-induced cytopathic effect after 72 hrs by MTT assay; assay type: functional, organism-based; conditions: Human immunodeficiency virus 1, MT4, 72 h
How it was run: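 MT-4 cells infected with 100 to 300 CCID50 of HIV (CCID50 from virus-stock titration on MT-4) in presence of fivefold serial compound dilutions; protection from viral cytopathic effect read by MTT; EC50 = concentration giving 50% protection. CC50 in MT-4 cells measured in parallel.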

MT4 = experiment: Cytotoxicity against human MT4 cells assessed as cell viability after 72 hrs by MTT assay; assay type: cell-based; conditions: mt4, 72 h
How it was run: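 MT-4 cells exposed to fivefold serial dilutions of compound run in parallel with the antiviral MTT cytopathic-effect assay; CC50 taken as the concentration killing 50% of MT-4 cells.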

T1 sequence (Q7ZJM1 whole entry): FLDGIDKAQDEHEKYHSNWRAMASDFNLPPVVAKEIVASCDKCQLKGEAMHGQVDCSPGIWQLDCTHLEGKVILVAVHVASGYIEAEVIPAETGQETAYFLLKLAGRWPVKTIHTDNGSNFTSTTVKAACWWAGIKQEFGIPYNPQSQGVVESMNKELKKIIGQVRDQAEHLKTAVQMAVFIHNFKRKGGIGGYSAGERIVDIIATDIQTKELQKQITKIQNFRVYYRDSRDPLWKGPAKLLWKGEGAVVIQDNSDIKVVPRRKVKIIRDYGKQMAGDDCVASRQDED

SMILES | IC50 [1] | IC50 [2] | IC50 [3] | inhibition [4] | CC50 (LNCaP) | EC50 [5] | CC50 (MT4)
CCOCc1ccc(O)c2ncccc12 | > 20 µM | > 20 µM | 2.4 µM | < 50% | 2 µM | – | –
Oc1ccc(CNc2cccc(C(F)(F)F)c2)c2cccnc12 | > 20 µM | > 20 µM | 2.9 µM | < 50% | > 10 µM | > 10 µM | 10 µM
Cc1cccc(NCc2ccc(O)c3ncccc23)c1 | > 20 µM | > 20 µM | 4 µM | < 50% | > 10 µM | > 9 µM | 9 µM
Oc1c(Cl)cc(Cl)c2cccnc12 [CHLOROXINE] | > 20 µM | > 20 µM | 4.3 µM | < 50% | 2.5 µM | – | –
Oc1ccc(CNc2ccc(C(F)(F)F)cc2)c2cccnc12 | > 20 µM | > 20 µM | 2.1 µM | < 50% | > 10 µM | > 9 µM | 9 µM
Oc1ccc(Cl)c2cccnc12 [CLOXYQUIN] | > 20 µM | > 20 µM | 3.6 µM | < 50% | 5 µM | – | –
Oc1ccc(CN2CCN(c3ccccn3)CC2)c2cccnc12 | > 20 µM | > 20 µM | 1.9 µM | < 50% | > 10 µM | > 9 µM | 9 µM
CC(=O)NC(c1ccc(N(C)C)cc1)c1cc(Cl)c2cccnc2c1O (stereo not given) | > 20 µM | > 20 µM | 4 µM | < 50% | 0.62 µM | – | –
Oc1ccc(CNc2ccccc2F)c2cccnc12 | > 20 µM | > 20 µM | 3.7 µM | < 50% | > 10 µM | > 9 µM | 9 µM
CCC(=O)NC(c1ccco1)c1cc(Cl)c2cccnc2c1O (stereo not given) | > 20 µM | > 20 µM | 4 µM | < 50% | 0.72 µM | – | –
COc1ccc(C(NC(C)=O)c2cc([N+](=O)[O-])c3cccnc3c2O)cc1OC (stereo not given) | > 20 µM | > 20 µM | 3.9 µM | < 50% | > 10 µM | > 42 µM | 42 µM
CC(=O)NC(c1ccccc1)c1cc(Cl)c2cccnc2c1O (stereo not given) | > 20 µM | > 20 µM | 3 µM | < 50% | 0.74 µM | – | –
Cc1cccc(NCc2ccc(O)c3ncccc23)c1C | > 20 µM | > 20 µM | 3 µM | < 50% | > 10 µM | > 13 µM | 13 µM
CCCC(=O)NC(c1ccccc1)c1ccc2cccnc2c1O (stereo not given) | > 20 µM | > 20 µM | 1.4 µM | < 50% | 0.68 µM | – | –
Oc1ccccc1C(Nc1nccs1)c1ccc2cccnc2c1O (stereo not given) | > 20 µM | > 20 µM | 4.7 µM | < 50% | 2.4 µM | – | –
Cc1cccc(NCc2ccc(O)c3ncccc23)n1 | > 20 µM | > 20 µM | 2.8 µM | < 50% | > 10 µM | > 2 µM | 2 µM

SMILES | IC50 [1] | IC50 [2] | IC50 [3] | inhibition [4] | CC50 (LNCaP) | EC50 [5] | CC50 (MT4)
Oc1ccc(Cc2ccc(O)c3ncccc23)c2cccnc12 | > 20 µM | > 20 µM | 2 µM | < 50% | 0.1 µM | – | –
CCOC(=O)C1CCCN(Cc2ccc(O)c3ncccc23)C1 (stereo not given) | > 20 µM | > 20 µM | 2 µM | < 50% | > 10 µM | > 9 µM | 9 µM
CCCC(=O)NC(c1ccc(OC)cc1)c1ccc2cccnc2c1O (stereo not given) | > 20 µM | > 20 µM | 4 µM | < 50% | 0.62 µM | – | –
CCC(=O)NC(c1ccc(OC)c(OC)c1)c1cc(Cl)c2cccnc2c1O (stereo not given) | > 20 µM | > 20 µM | 4 µM | < 50% | 3 µM | – | –
CN1CCN(Cc2ccc(O)c3ncccc23)CC1 | > 20 µM | > 20 µM | 0.8 µM | < 50% | > 10 µM | > 35 µM | 35 µM
Oc1ccc(CNc2ccccc2Cl)c2cccnc12 | > 20 µM | > 20 µM | 4.8 µM | < 50% | > 10 µM | > 34 µM | 34 µM
Cc1cccnc1NCc1ccc(O)c2ncccc12 | > 20 µM | > 20 µM | 3.5 µM | < 50% | > 10 µM | > 11 µM | 11 µM
CCOC(=O)N1CCN(Cc2ccc(O)c3ncccc23)CC1 | > 20 µM | > 20 µM | 1.5 µM | < 50% | > 10 µM | > 9 µM | 9 µM
CCN1CCN(Cc2ccc(O)c3ncccc23)CC1 | > 20 µM | > 20 µM | 1.2 µM | < 50% | > 10 µM | > 42 µM | 42 µM
Oc1ccc(CN2CCCCC2)c2cccnc12 | > 20 µM | > 20 µM | 0.4 µM | < 50% | > 10 µM | > 9 µM | 9 µM
CCC(=O)NC(c1ccccc1OC)c1ccc2cccnc2c1O (stereo not given) | > 20 µM | > 20 µM | 2 µM | < 50% | 0.58 µM | – | –
Oc1ccc(CN2CCN(c3ccccc3)CC2)c2cccnc12 | > 20 µM | > 20 µM | 2.1 µM | < 50% | 5 µM | – | –
CCOC(=O)C1CCN(Cc2ccc(O)c3ncccc23)CC1 | > 20 µM | > 20 µM | 2.2 µM | < 50% | > 10 µM | – | –
COc1cccc(C(NC(C)=O)c2ccc3cccnc3c2O)c1 (stereo not given) | > 20 µM | > 20 µM | 2 µM | < 50% | 0.58 µM | – | –
COc1cccc(NCc2ccc(O)c3ncccc23)c1 | > 20 µM | > 20 µM | 3.2 µM | < 50% | 5 µM | – | –
CCC(=O)NC(c1cccs1)c1cc([N+](=O)[O-])c2cccnc2c1O (stereo not given) | > 20 µM | > 20 µM | 3.5 µM | < 50% | 5 µM | – | –
